Series [1] in a line: melting temperature; fluorescence melt of hairpins on a sequencing array, two-state fit, raised by 9.35 °C to match UV melts. Conditions: sodium 0.088 M. An outline of the steps: (§1)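 Two-state fits, bootstrapped, provided melting temperature and folding enthalpy from Cy3 fluorescence normalised to pre-quench Cy3 and to control constructs. Library hairpins with annealed Cy3 and quencher oligos were imaged on a sequenced MiSeq flow cell in 50 mM Na-HEPES pH 8.0, 25 mM NaCl, at 2.5 °C intervals up to 60 °C. Four replicates were combined with inverse-variance weighting. A 9.35 °C upward shift was applied to fitted temperatures to match UV melts.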

The nature of series [2]: folding enthalpy; higher = less favourable; fluorescence melt of hairpins on a sequencing array, two-state fit. Particulars: sodium 0.088 M. In short, it runs like this: as §1

For the sequence GATCATTGCGATGATC ((((((....)))))), in series [1], the Tm is 51.8 °C. Further, the folding enthalpy in series [2] was -38.8 kcal/mol.
Taken in the same sequence, the figures for GATCATTTAATGATC ((((((...)))))) were 48 °C and -27.6 kcal/mol.
Taken in the same sequence, the figures for GATCATTTAGATGATC ((((((....)))))) were 47.6 °C and -37.4 kcal/mol.
On to GATCATTTCTATGATC ((((((....)))))), for which the Tm in series [1] was determined as 48.6 °C. Besides, the folding enthalpy in series [2] is -41.4 kcal/mol.
Taken in the same sequence, the figures for GATCATTTGAATGATC ((((((....)))))) were 48.2 °C and -35.4 kcal/mol.
Taken in the same sequence, the figures for GATCATTTGTATGATC ((((((....)))))) were 47.4 °C and -36 kcal/mol.
Taken in the same sequence, the figures for GATCATTTTGATGATC ((((((....)))))) were 49.5 °C and -51.2 kcal/mol.
Consider GATCATTTTTATGATC ((((((....)))))), for which the Tm in series [1] stood at 49.1 °C. In addition, in series [2], the folding enthalpy was -40 kcal/mol.
Taken in the same sequence, the figures for GATCCAAACTTGGATC ((((((....)))))) were 53.1 °C and -39.4 kcal/mol.
Taken in the same sequence, the figures for GATCCAAATATGGATC ((((((....)))))) were 49.4 °C and -34.1 kcal/mol.
Taken in the same sequence, the figures for GATCCAACAGTGGATC ((((((....)))))) were 47.1 °C and -32.1 kcal/mol.
For the sequence GATCCAACGTTGGATC ((((((....)))))), in series [1], the Tm amounted to 55.6 °C. For the same sequence, the folding enthalpy in series [2] was -58.1 kcal/mol.
With GATCCAAGCATGGATC ((((((....)))))), the Tm in series [1] was 51.8 °C. In series [2], the folding enthalpy is -41.2 kcal/mol.
Take GATCCAAGGTGGATC ((((((...)))))): the Tm in series [1] was 51.1 °C. Further, in series [2], the folding enthalpy was -32.6 kcal/mol.
On to GATCCAAGTTGGATC ((((((...)))))), for which the Tm in series [1] worked out at 49.1 °C. The folding enthalpy in series [2] is -35.7 kcal/mol.
Regarding GATCCAATACTGGATC ((((((....)))))), in series [1], the Tm was found to be 48.6 °C. Also, the folding enthalpy in series [2] was -40 kcal/mol.
Taken in the same sequence, the figures for GATCCAATATTGGATC ((((((....)))))) were 52.2 °C and -41.7 kcal/mol.
Taken in the same sequence, the figures for GATCCAATGTTGGATC ((((((....)))))) were 52.6 °C and -35 kcal/mol.
For the sequence GATCCACAAATGGATC ((((((....)))))), in series [1], the Tm was 47.5 °C. Also, in series [2], the folding enthalpy was -32.9 kcal/mol.
Taken in the same sequence, the figures for GATCCACAACTGGATC ((((((....)))))) were 47 °C and -34.5 kcal/mol.
Taken in the same sequence, the figures for GATCCACAGATGGATC ((((((....)))))) were 49 °C and -38.6 kcal/mol.
Taken in the same sequence, the figures for GATCCACATATGGATC ((((((....)))))) were 50.6 °C and -41.2 kcal/mol.
Regarding GATCCACATGTGGATC ((((((....)))))), the Tm in series [1] was 62.1 °C. The folding enthalpy in series [2] is -41 kcal/mol.
Taken in the same sequence, the figures for GATCCACCCCTGGATC ((((((....)))))) were 49.9 °C and -37.2 kcal/mol.
Taken in the same sequence, the figures for GATCCACCGATGGATC ((((((....)))))) were 49.2 °C and -36.7 kcal/mol.
Taken in the same sequence, the figures for GATCCACCGCTGGATC ((((((....)))))) were 50 °C and -39.8 kcal/mol.
In the case of GATCCACCTATGGATC ((((((....)))))), the Tm in series [1] was 50.1 °C. Also, the folding enthalpy in series [2] is -41.4 kcal/mol.
Taken in the same sequence, the figures for GATCCACGACTGGATC ((((((....)))))) were 48.8 °C and -31.4 kcal/mol.
Take GATCCACGAGTGGATC ((((((....)))))): the Tm in series [1] was 62.8 °C. In series [2], the folding enthalpy was -39.8 kcal/mol.
Consider GATCCACGGCTGGATC ((((((....)))))), for which, in series [1], the Tm amounted to 50.5 °C. Further, the folding enthalpy in series [2] is -39.1 kcal/mol.
As for GATCCACGGGTGGATC ((((((....)))))), in series [1], the Tm came out at 58.8 °C. For the same sequence, in series [2], the folding enthalpy was -39.6 kcal/mol.
Taken in the same sequence, the figures for GATCCACGTTTGGATC ((((((....)))))) were 50.5 °C and -34.6 kcal/mol.
Taken in the same sequence, the figures for GATCCACTGATGGATC ((((((....)))))) were 50.4 °C and -38.5 kcal/mol.
For the sequence GATCCACTGTGGATC ((((((...)))))), the Tm in series [1] worked out at 51.6 °C. Further, the folding enthalpy in series [2] is -39.4 kcal/mol.
Taken in the same sequence, the figures for GATCCACTGTTGGATC ((((((....)))))) were 49.9 °C and -30.4 kcal/mol.
With GATCCAGACCTGGATC ((((((....)))))), in series [1], the Tm was 54.6 °C. For the same sequence, in series [2], the folding enthalpy is -44.8 kcal/mol.
Taken in the same sequence, the figures for GATCCAGAGTTGGATC ((((((....)))))) were 49.2 °C and -39.8 kcal/mol.
Taken in the same sequence, the figures for GATCCAGATCTGGATC ((((((....)))))) were 54.3 °C and -48 kcal/mol.
Taken in the same sequence, the figures for GATCCAGGATGGATC ((((((...)))))) were 57.8 °C and -40.5 kcal/mol.
For the sequence GATCCAGGGATGGATC ((((((....)))))), the Tm in series [1] was determined as 53.3 °C. Besides, in series [2], the folding enthalpy was -38.9 kcal/mol.
Taken in the same sequence, the figures for GATCCAGGGTGGATC ((((((...)))))) were 49.3 °C and -31.5 kcal/mol.
For the sequence GATCCAGTAATGGATC ((((((....)))))), the Tm in series [1] amounted to 58.7 °C. Further, the folding enthalpy in series [2] is -34.2 kcal/mol.
Taken in the same sequence, the figures for GATCCAGTACTGGATC ((((((....)))))) were 57.1 °C and -47.2 kcal/mol.
Taken in the same sequence, the figures for GATCCAGTCGTGGATC ((((((....)))))) were 52.8 °C and -35.9 kcal/mol.
Taken in the same sequence, the figures for GATCCAGTTATGGATC ((((((....)))))) were 58.4 °C and -46.4 kcal/mol.
GATCCAGTTGTGGATC ((((((....)))))): the Tm in series [1] was determined as 50.4 °C. The folding enthalpy in series [2] is -38.6 kcal/mol.
Taken in the same sequence, the figures for GATCCAGTTTGGATC ((((((...)))))) were 52.6 °C and -32.4 kcal/mol.
Taken in the same sequence, the figures for GATCCATAAGTGGATC ((((((....)))))) were 51.9 °C and -39.2 kcal/mol.
Taken in the same sequence, the figures for GATCCATACGTGGATC ((((((....)))))) were 54.5 °C and -51 kcal/mol.
Take GATCCATACTTGGATC ((((((....)))))): the Tm in series [1] came to 54.4 °C. For the same sequence, the folding enthalpy in series [2] was -37.3 kcal/mol.
Taken in the same sequence, the figures for GATCCATCATGGATC ((((((...)))))) were 52.5 °C and -32.5 kcal/mol.
Taken in the same sequence, the figures for GATCCATCCCTGGATC ((((((....)))))) were 51 °C and -35.4 kcal/mol.
Turning to GATCCATGATGGATC ((((((...)))))), the Tm in series [1] was found to be 49.6 °C. For the same sequence, in series [2], the folding enthalpy is -34.2 kcal/mol.
Taken in the same sequence, the figures for GATCCATGCTTGGATC ((((((....)))))) were 55.1 °C and -43.6 kcal/mol.
Taken in the same sequence, the figures for GATCCATGGATGGATC ((((((....)))))) were 53 °C and -39.1 kcal/mol.
Taken in the same sequence, the figures for GATCCATGTTGGATC ((((((...)))))) were 52 °C and -36.8 kcal/mol.
For GATCCATGTTTGGATC ((((((....)))))), the Tm in series [1] worked out at 53.8 °C. For the same sequence, in series [2], the folding enthalpy is -42.8 kcal/mol.
Taken in the same sequence, the figures for GATCCATTGGTGGATC ((((((....)))))) were 53 °C and -44.4 kcal/mol.
Taken in the same sequence, the figures for GATCCCACCCGGGATC ((((((....)))))) were 60 °C and -41.1 kcal/mol.
Taken in the same sequence, the figures for GATCCCACCGGGGATC ((((((....)))))) were 63.7 °C and -32.3 kcal/mol.
In the case of GATCCCACCTGGGATC ((((((....)))))), in series [1], the Tm came to 60.1 °C. In addition, the folding enthalpy in series [2] is -35.6 kcal/mol.
Taken in the same sequence, the figures for GATCCCACTAGGGATC ((((((....)))))) were 65.9 °C and -33.1 kcal/mol.
Taken in the same sequence, the figures for GATCCCACTGGGATC ((((((...)))))) were 60.9 °C and -34.8 kcal/mol.
Taken in the same sequence, the figures for GATCCCAGAGGGATC ((((((...)))))) were 68.5 °C and -34.2 kcal/mol.
On to GATCCCAGCCGGGATC ((((((....)))))), for which, in series [1], the Tm was 64.2 °C. The folding enthalpy in series [2] is -32.8 kcal/mol.
Taken in the same sequence, the figures for GATCCCAGGGGGGATC ((((((....)))))) were 59.2 °C and -32.3 kcal/mol.
With GATCCCAGTAGGGATC ((((((....)))))), the Tm in series [1] amounted to 66 °C. Besides, the folding enthalpy in series [2] is -35 kcal/mol.
Taken in the same sequence, the figures for GATCCCAGTCGGGATC ((((((....)))))) were 61.3 °C and -33.4 kcal/mol.
Taken in the same sequence, the figures for GATCCCAGTTGGGATC ((((((....)))))) were 61.2 °C and -42 kcal/mol.
Taken in the same sequence, the figures for GATCCCATACGGGATC ((((((....)))))) were 64.6 °C and -38.5 kcal/mol.
Regarding GATCCCATTGGGATC ((((((...)))))), the Tm in series [1] turned out to be 65.5 °C. Also, in series [2], the folding enthalpy was -31.9 kcal/mol.
Taken in the same sequence, the figures for GATCCCATTGGGGATC ((((((....)))))) were 62.1 °C and -38.2 kcal/mol.
Taken in the same sequence, the figures for GATCCCCACGGGATC ((((((...)))))) were 63.4 °C and -34.9 kcal/mol.
Taken in the same sequence, the figures for GATCCCCATCGGGATC ((((((....)))))) were 58.2 °C and -35.4 kcal/mol.
Consider GATCCCCCAGGGATC ((((((...)))))), for which the Tm in series [1] came out at 63.8 °C. Also, the folding enthalpy in series [2] was -33.9 kcal/mol.
Regarding GATCCCCCAGGGGATC ((((((....)))))), the Tm in series [1] stood at 65.2 °C. The folding enthalpy in series [2] is -36.4 kcal/mol.

These data come from the array DNA melting data of Ke et al. (doi:10.1101/2024.01.08.574731).
